ChEMBL document CHEMBL1153749, “Flavonoids from the heartwood of the Thai medicinal plant Dalbergia parviflora and their effects on estrogenic-responsive human breast cancer cells” (2009)

Key:
Assay type in all cases: functional
MCF7 [1] = test: Estrogenic activity in human MCF7 cells assessed as drug level causing stimulation of cell proliferation equivalent to 100 pM estradiol after 96 hrs by alamar blue assay
Procedure, shortened: (§1)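 Cells seeded at 10^4 per well in phenol red-free RPMI with 5% DCC-treated FBS. Compounds added in DMSO (vehicle control 1% DMSO) for 96 h at 37 °C, 5% CO2, with serial estradiol dilutions run alongside. Alamar Blue for 3 h, fluorescence ex 530/em 590 nm. Estradiol-equivalent concentration fitted by linear regression from at least five concentrations in quadruplicate.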

MCF7 [2] = test: Estrogenic activity in luciferase transfected human MCF7 cells assessed as drug level causing stimulation of cell proliferation equivalent to 10 pM estradiol by luciferase reporter gene assay
Procedure, shortened: (§2)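 Reporter assay in MCF-7 or T47D cells transiently transfected with luciferase. Compounds tested from 0.01 to 10 µM. Luciferase induction is expressed as the compound concentration equivalent to the 10 or 100 pM estradiol response. Values come from linear regression over at least five concentrations in quadruplicate.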

T47D [3] = test: Estrogenic activity in luciferase transfected human T47D cells assessed as drug level causing stimulation of cell proliferation equivalent to 10 pM estradiol by luciferase reporter gene assay; procedure, shortened: as §2
T47D [4] = test: Estrogenic activity in human T47D cells assessed as drug level causing stimulation of cell proliferation equivalent to 100 pM estradiol after 96 hrs by alamar blue assay; procedure, shortened: as §1
T47D [5] = test: Estrogenic activity in luciferase transfected human T47D cells assessed as drug level causing stimulation of cell proliferation equivalent to 100 pM estradiol by luciferase reporter gene assay; procedure, shortened: as §2
MCF7 [6] = test: Estrogenic activity in luciferase transfected human MCF7 cells assessed as drug level causing stimulation of cell proliferation equivalent to 100 pM estradiol by luciferase reporter gene assay; procedure, shortened: as §2
T47D [7] = test: Estrogenic activity in human T47D cells assessed as drug level causing stimulation of cell proliferation equivalent to 10 pM estradiol after 96 hrs by alamar blue assay; procedure, shortened: as §1
MCF7 [8] = test: Estrogenic activity in human MCF7 cells assessed as drug level causing stimulation of cell proliferation equivalent to 10 pM estradiol after 96 hrs by alamar blue assay; procedure, shortened: as §1

SMILES | Activity (MCF7 [1]) [µM] | Activity (MCF7 [2]) [µM] | Activity (T47D [3]) [µM] | Activity (T47D [4]) [µM] | Activity (T47D [5]) [µM] | Activity (MCF7 [6]) [µM] | Activity (T47D [7]) [µM] | Activity (MCF7 [8]) [µM]
COc1ccc(-c2coc3cc(O)ccc3c2=O)c(OC)c1O [KHRINONE E] | >100 | 5.9 | >100 | >100 | >100 | >100 | >100 | 4.7
O=C1C[C@@H](c2ccc(O)cc2)Oc2cc(O)ccc21 [LIQUIRTIGENIN] | 0.65 | 0.01 | 0.01 | >100 | 5.9 | 0.01 | 0.64 | 0.1
O=C1C[C@@H](c2ccc(O)cc2)Oc2cc(O)cc(O)c21 [NARINGENIN] | 0.7 | 1.7 | 0.01 | 1.6 | 5.8 | 2.6 | 0.09 | 0.2
O=C1C[C@@H](c2ccccc2)Oc2cc(O)cc(O)c21 [PINOCEMBRIN] | >100 | >100 | >100 | >100 | >100 | >100 | 7.6 | 17
COc1ccc(-c2coc3cc(O)cc(O)c3c2=O)cc1O [PRATENSEIN] | 50.4 | >100 | >100 | >100 | >100 | >100 | 6.4 | 4.5
COc1c(O)cc2occ(-c3ccc(O)cc3)c(=O)c2c1O [TECTORIGENIN] | 2.7 | >100 | 1.4 | 6.9 | 2.2 | >100 | 0.3 | 0.5
COc1cc(O)ccc1-c1coc2cc(O)cc(O)c2c1=O [THERALIN] | >100 | 0.01 | >100 | >100 | >100 | 0.4 | 1.7 | 0.6
COc1cc(O)ccc1C/C=C/c1ccc(O)cc1 [XENOGNOSIN] | 4.6 | >100 | 0.01 | >100 | 5.7 | >100 | 0.7 | 0.1
